Source: the EternaBench riboswitch data

Key:
MS2 coat protein [1] = test: apparent Kd, MS2 coat protein; higher = weaker binding; RNA-MaP array; tryptophan 2.4 mM where present
Outline: (§1)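 Stalled E. coli RNA polymerase transcribed each design on Illumina sequencing-chip clusters. The clusters were titrated with SNAP-549-labelled MS2 coat protein, starting at 0.7 or 1.5 nM and doubling up to 3 µM, first without ligand and then with constant ligand, in 100 mM Tris-HCl pH 7.5, 80 mM KCl, 4 mM MgCl2, BSA, DTT, yeast tRNA and Tween-20. Green signal was normalised to red-channel RNA signal and to the control-cluster median Fmax. The apparent Kd is the median of filtered binding-curve fits made for each cluster.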

MS2 coat protein [2] = test: apparent Kd, MS2 coat protein; higher = weaker binding; RNA-MaP array; theophylline 2 mM where present
Outline: as §1

[3] = designed as: OFF switch for tryptophan, no ligand
[4] = ligand present: tryptophan, designed as: OFF switch for tryptophan
[5] = designed as: OFF switch for theophylline, no ligand
[6] = ligand present: theophylline, designed as: OFF switch for theophylline
[7] = designed as: ON switch for theophylline, no ligand
[8] = ligand present: theophylline, designed as: ON switch for theophylline

Sequence | apparent Kd (MS2 coat protein [2]; [5]) [nM] | apparent Kd (MS2 coat protein [2]; [6]) [nM] | apparent Kd (MS2 coat protein [2]; [7]) [nM] | apparent Kd (MS2 coat protein [2]; [8]) [nM] | also measured
CUACAUUUGUAGAAACCGGUCAACAAUAAUCGAGGACCGGUACGGCCGCCACUCGUAUAAUUUUAUACAUGAGGAUCACCCAUGU | – | – | – | – | apparent Kd (MS2 coat protein [1]; designed as: ON switch for tryptophan, no ligand): 13.5 nM; apparent Kd (MS2 coat protein [1]; ligand present: tryptophan, designed as: ON switch for tryptophan): 13.4 nM
UCAUAAGUACCGGUCCUCAGAUCCUCAUGACGAGGACCGGUACGGCCGCCACUCGAAACAUGAGGAUCACCCAUGUAAUAAUACU | – | – | – | – | apparent Kd (MS2 coat protein [1]; [3]): 24.1 nM; apparent Kd (MS2 coat protein [1]; [4]): 23.6 nM
AGUUUAGACACGGCCGCCACUCGUGACAGAUUUCGCAGUGGUCAACAUGAGGAUCACCCAUGUCUGAGGACCGGGUGUUGAGUUU | – | – | – | – | apparent Kd (MS2 coat protein [1]; [3]): 44.1 nM; apparent Kd (MS2 coat protein [1]; [4]): 259 nM
UUCAAAGGGAACGGUGCUGGUAACAGAGAUACCAGAGUAAUAAUACUCCCUUGGCAGCUCAUAACAUGAGGAUCACCCAUGUAAU | 13.4 | 16.6 | – | – | –
GAUGAACUAUUUGAUACCAGACUACAUGAGGAUCACCCAUGUGAGUUUCCUCCUCUGCCAGUCCCUUGGCAGCAAAUAGUUUAUC | 56.5 | 148 | – | – | –
ACAUGAGGAUCACCCAUGUUCCUCAUUGAUACCAGUGAAUUUAGACGCCCUUGGCAGCGAGUUUUUUAAGAAGAAGUUUUUUUUU | 421 | 1110 | – | – | –
ACCAUGUAAUCAGAUACCAGACAUCUUUUAAAUCAUAUUACAUGAGGAUCACCCAUGUUGGUCCCUUGGCAGCUGAAAUAUUUCA | – | – | 356 | 109 | –
GCUGGGUGCGCAAGGACCUGGCGUUGCGAUACCAGCACGGUAACGUGCCCUUGGCAGCGCACAUGAGGAUCACCCAUGUGGUGCG | 24.6 | 329 | – | – | –
GAUAGUUGAUGGGAUACCAGCCUACACAUGAGGAUCACCCAUGUGAUUCGUGUACGACUGGGCCCUUGGCAGCCCAUAUUGUGUA | – | – | 107 | 55.1 | –
CCUAGCACACAUGAUACCAGCGACAUGAGGAUCACCCAUGUACGGCGUGUAUCGCAAGGUUGCCCUUGGCAGCAUGAUAGUGCUG | 14.4 | 182 | – | – | –
UGUAUGUGAUUUGAUACCAGUCCAACUGGUAAAACAUGAGGAUCACCCAUGUAAAAUUGGGACCCUUGGCAGCAAAUCGCAUACU | – | – | 355 | 30.1 | –
CUCUUCCGGAAGGAUACCAGCUACAUGAGGAUCACCCAUGUAGGAGCGGGUUUCUAAUGUAGCCCUUGGCAGCCUUAGCCCGUCG | 17.6 | 60.7 | – | – | –
UAAAACAUGAGGAUCACCCAUGUAAAUGAUACCAGAGUGAUGAUCCUCCCUUGGCAGCAUAACGCUGAUUGAUUACAAUCAGCGA | – | – | 95.9 | 267 | –
AGACAUGAGGAUCACCCAUGUAGCAUGGAUACCAGAUGUAGAUUAGUCCCUUGGCAGCUGUGGUAAAGUGAUGCAUUGCUCCUAG | 49.2 | 47.4 | – | – | –
AGUACACGAACUGAUACCAGCCGGACAUGAGGAUCACCCAUGUCCUACCUCUGUUCGGUUGGCCCUUGGCAGCAGUUCGUGUACA | – | – | 81.6 | 121 | –
AGCACAUGAGGAUCACCCAUGUGAGGUGAUACCAGUGAGAAGAAGCACCCUUGGCAGCACUUGGGUACAUGAGGAUCACCCAUGU | 58.9 | 169 | – | – | –
AACAUGAGGAUUGAUACCAGUCCAUGAGGAUCACAUGAGGAUCACCCAUGUGGAACAUGAGGCCCUUGGCAGCAGUACAACAUGA | – | – | 15.6 | 11 | –
UUAUUUAUAAUGGAUACCAGUAUAAUGGCCGCAAAUCCUGACAUGAGGAUCACCCAUGUAUGCCCUUGGCAGCUGUUAUGGGUUU | 41.1 | 57.6 | – | – | –
UUUAAAAUAACAGAUACCAGCGUGUUAUAAAACAUGAGGAUCACCCAUGUAGUGAUCAAGCGCCCUUGGCAGCUGGUAUUUUAGG | – | – | 151 | 167 | –
AAGGUGAUCCGUGAUACCAGCUCAACAUGAGGAUCACCCAUGUAACGGACGAAAGUCCGGAGCCCUUGGCAGCACGGUAAUAAUA | – | – | 11.2 | 11.4 | –
GGUAGCAGGACUGAUACCAGUCCAGCGAAUCAUACGACGCAACAUGAGGAUCACCCAUGUGACCCUUGGCAGCAGUCUGCUACCG | – | – | 25.4 | 12.8 | –
UAUAUAUGGAUGGAUACCAGCAGAGAAAACGUUUAUCCUAACAUGAGGAUCACCCAUGUAUGCCCUUGGCAGCUGUUUAUAUAUA | 26.6 | 29.1 | – | – | –
UAUAUUGUGAUGGAUACCAGCAGAGAAAACGUUUAUCCUAACAUGAGGAUCACCCAUGUAUGCCCUUGGCAGCUGUUGUGAUAUA | 71.4 | 46.9 | – | – | –
UGCGUACAUGAGGAUCACCCAUGUAUAGAUACCAGUCACCCAUGUGGCCCUUGGCAGCUAACAUGAGGAUCACUACAUGAGGAUC | 34.5 | 141 | – | – | –
ACAUGAGGAUCACCCAUGUUCCUCGCCGAUACCAGUGAAGAAUUACGCCCUUGGCAGCGGAAUGAGUGUUUUGGAGAUGAGGUAC | 62.4 | 107 | – | – | –
AGCGACAUGCAUGAUACCAGCUACAUGAGGAUCACCCAUGUACGUCAGUAAUGACUGUGUAGCCCUUGGCAGCAUAGAGCAUGUA | 17.5 | 44.5 | – | – | –

Sequence | apparent Kd (MS2 coat protein [2]; [5]) [nM] | apparent Kd (MS2 coat protein [2]; [6]) [nM] | apparent Kd (MS2 coat protein [2]; [7]) [nM] | apparent Kd (MS2 coat protein [2]; [8]) [nM] | also measured
UCGUGUAUAUCGGAUACCAGUGAAAUCGAUACAUGAGGAUCACCCAUGUGAGAGGAUGUACACCCUUGGCAGCUGUAUAUAUCUG | – | – | 24.3 | 13.6 | –
GAAAGAUGAGGCGGCAGUACCGAUGUCGAUACCAGCAUGAACAAAUGCCCUUGGCAGCGACAUGAGGAUCACCCAUGUAUCUGCG | 11.3 | 127 | – | – | –
UCCUCAUGGCAUGAUACCAGACCUAACAUGAGGAUCACCCAUGUAUCAGGCAAUUGUUACGUCCCUUGGCAGCAUGUAUGCCGAC | – | – | 70.2 | 138 | –
AGACAUGUAAGAUAAUUGACUUUUACAGAUACCAGACUGUCUAAUGUCCCUUGGCAGCUGCAUUACAUGAGGAUCACCCAUGUUA | 19.2 | 17.9 | – | – | –
ACAUGAGGAUCACCCAUGUUCCUCAUUGAUACCAGUGAAUUUAGACGCCCUUGGCAGCGAGUUUUUGAAGAAGAAGUUUUUUUUU | 545 | 1080 | – | – | –
GUUAUAUUAAUUGAUACCAGCGAGAAAACAUGAGGAUCACCCAUGUUCGCCCAUGUUAAGCGCCCUUGGCAGCAAUUUUAUUAGC | 30.6 | 91.6 | – | – | –
AUAUUAGACCUGGAUACCAGCGACAUGAGGAUCACCCAUGUAUGUGCAUCUGCCAUGAUAUGCCCUUGGCAGCCACCGAGGUCGU | 11.4 | 19.1 | – | – | –
ACAUGAGGAUCACCCAUGUGCCGUCUUGAUACCAGACCCGAAGUAGUCCCUUGGCAGCAACUACGUGACGGUCGCGCAUGUGUAG | 19.8 | 28.7 | – | – | –
CCCAACAGUGAUGCCGGUGUUGGUGGUGAUACCAGCGUCUUAUGGCGCCCUUGGCAGCACCAACAUGAGGAUCACCCAUGUGAAA | – | – | 55.2 | 409 | –
GUAUGGAAACAUACUAGGGUAUCGUGAGAUACCAGUACAGAAAUGUACCCUUGGCAGCUCGCGCAUACAUGAGGAUCACCCAUGU | 18.8 | 29.3 | – | – | –
ACAUGAGGAUCACCCAUGUCAGGGCACGAUACCAGCUGAUCCGAUGGCCCUUGGCAGCGUGACGUGUGGUCAUGAGGAUCACCCG | – | – | 189 | 156 | –
AGACAUGAGGAUCACCCAUGUAGCAUGGAUACCAGAUGUAGAUUUAUCCCUUGGCAGCUGUGGUAAAGUGAUGCAUUGCUCCUAG | 37.8 | 42.2 | – | – | –
UCGACAGUGAACGAUACCAGCGUCACGUGGCCGGUGGUCACAUGAGGAUCACCCAUGUAACGCCCUUGGCAGCGUGCACGUAUCA | 20.6 | 182 | – | – | –
AACAUCUGGCGUGAUACCAGCCACAUGAGGAUCACCCAUGUCAACACUCGCAAUUGCGACGGCCCUUGGCAGCACGCAUCCUCAG | – | – | 64 | 12.1 | –
ACAUGAGGAUCACCCAUGUAAAUCCUCGAUACCAGCCAAAGGAGAGGCCCUUGGCAGCGGAAAGGCCGGGUAUAAAUGUCCGGCC | – | – | 134 | 126 | –
AGUAAUCUAACAGAUACCAGACGGUAUAUAACAUGAGGAUCACCCAUGUCUUGGGUGUACGUCCCUUGGCAGCUGAAAAUGAUAA | – | – | 567 | 383 | –
UGGCAGGAGUGAUCCUCCUGCCAAGGUGAUACCAGCAUCGAAAGAUGCCCUUGGCAGCACCAACAUGAGGAUCACCCAUGUAAUA | – | – | 108 | 47.9 | –
GAUCUUGCGGGCGCCCGCAAGGUUGCGGAUACCAGCGAGAUUAAUCGCCCUUGGCAGCCGAACAUGAGGAUCACCCAUGUCGGAC | – | – | 9.62 | 15.3 | –
GAGCUGAUGUAGAGCCUUUAGUUCUGAGAUACCAGUACAGAAAUGUACCCUUGGCAGCUCAGCUUUACAUGAGGAUCACCCAUGU | 19 | 23.7 | – | – | –
UUUAUGGAGCUUUUAUUUACGAUUUCUGAUACCAGUGUUUCAUUUCACCCUUGGCAGCAGUGACAUGAGGAUCACCCAUGUAAUA | – | – | 28 | 22.3 | –
ACAUGAGGAUCACCCAUGUUCCUCUUUGAUACCAGUGAGUUGUUUCGCCCUUGGCAGCGAGUUUUUUUUUUUUUGUUUUGUUUGG | 274 | 390 | – | – | –
UGUAACAUGAGGAUCACCCAUGUGAGUGAUACCAGACUAGUAUUAGUCCCUUGGCAGCACGUUGGGCGAGUGUAUAGUCUAUGCG | – | – | 112 | 110 | –
CUUGUCGUAACUGAUACCAGUGUACUGACAUGAGGAUCACCCAUGUUGGGUUUUGUUGUACACCCUUGGCAGCAGAAUCGAUAAG | 73.8 | 121 | – | – | –
AUUGCGAGUGAGUCGUGUAACGAUUCAGAUACCAGGCAUUUCGUUGUCCCUUGGCAGCUGUCUUACAUGAGGAUCACCCAUGUUA | 52.3 | 106 | – | – | –
AACCGAGGCUAUCCUCUCCGCCUAUGUGAUACCAGAAUAAUUUUAUUCCCUUGGCAGCAUGACAUGAGGAUCACCCAUGUCUCUU | – | – | 17.6 | 20.3 | –
UUUACAUGAGGAUCACCCAUGUGCCAUGAUACCAGACAUGAAAAUGUCCCUUGGCAGCAUGAAUGAUUCAUAGGAUAAUUAUGGG | – | – | 99.2 | 98.8 | –
